# Results of several laboratories.
# Each line is one published result; the experiments were not run side by side.
# Observed: microbial growth
Structure (SMILES),organism,assay,system,MIC
Cc1ccc2[nH]nc(-c3nnc(Nc4ccc(C)c(C)c4)s3)c2c1,Serratia marcescens,,ATCC8100,123 µg/mL
Cc1ccc(-c2cc(-c3ccc(OCc4ccccc4)cc3)nc3c(N=Nc4ccc(F)cc4)c(N)nn23)cc1,Enterobacter cloacae,,ATCC23355,31.3 µg/mL
C[C@@H](O)[C@H]1C(=O)N2C(C(=O)O)=C(SCCN=CN)C[C@H]12,Enterobacter cloacae,broth dilution,ATCC13047,2 µg/mL
Cc1cc(Nc2nnc(-c3n[nH]c4ccc(C)cc34)s2)cc([N+](=O)[O-])c1,Serratia marcescens,,ATCC8100,198 µg/mL
COc1ccc(N=Nc2c(N)nn3c(-c4ccc(C)cc4)cc(-c4ccc(OCc5ccccc5)cc4)nc23)cc1,Enterobacter cloacae,,ATCC23355,31.3 µg/mL
CCCCCCC#Cc1cncc(-c2nnc(SCc3cc([N+](=O)[O-])cc([N+](=O)[O-])c3)n2CCOC2OC(CN)C(O)C2O)c1 (stereo not shown),Enterobacter cloacae,broth dilution,DSM30054,64 µg/mL
Cc1ccc2[nH]nc(-c3nnc(Nc4cc(Cl)cc(Br)c4)s3)c2c1,Serratia marcescens,,ATCC8100,250 µg/mL
CCCCCCC#Cc1cncc(-c2nnc(SCc3ccc(Cl)cc3)n2CCCN)c1,Enterobacter cloacae,broth dilution,DSM30054,> 64 µg/mL
Cc1cc(O)cc(Nc2nnc(-c3n[nH]c4ccc(C)cc34)s2)c1,Serratia marcescens,,ATCC8100,125 µg/mL
CCCCCCC#Cc1cncc(-c2nnc(SCc3cc([N+](=O)[O-])cc([N+](=O)[O-])c3)n2C2CCNCC2)c1,Enterobacter cloacae,broth dilution,DSM30054,> 64 µg/mL
CN(C)[C@@H]1C(O)=C(C(N)=O)C(=O)[C@@]2(O)C(O)=C3C(=O)c4c(O)cccc4[C@@](C)(O)[C@H]3C[C@@H]12,Enterobacter cloacae,broth dilution,ATCC13047,2 µg/mL
CCCCCCC#Cc1cncc(-c2nnc(SCc3cc(C(F)(F)F)cc(C(F)(F)F)c3)n2CCCN)c1,Enterobacter cloacae,broth dilution,DSM30054,> 64 µg/mL
CNC(C)C1CCC(N)C(OC2C(N)CC(N)C(OC3OCC(C)(O)C(NC)C3O)C2O)O1 (stereo not shown),Enterobacter cloacae,broth dilution,ATCC13047,4 µg/mL
Nc1nn2c(-c3ccco3)cc(-c3ccc(OCc4ccccc4)cc3)nc2c1N=Nc1ccc(F)cc1,Enterobacter cloacae,,ATCC23355,15.6 µg/mL
CC1(C)S[C@@H]2[C@H](NC(=O)[C@H](N)c3ccc(O)cc3)C(=O)N2[C@H]1C(=O)O,Enterobacter cloacae,broth dilution,ATCC13047,> 64 µg/mL
Cc1ccc(N=Nc2c(N)nn3c(-c4ccc(C)cc4)cc(-c4ccc(OCc5ccccc5)cc4)nc23)cc1,Enterobacter cloacae,,ATCC23355,15.6 µg/mL
